{
  "source": "paper PMC8995400",
  "about": "(Drug delivery and translational research, 2021)",
  "key": {"Hec50co cells [1]": {"tested_on": "Hec50co cells", "assay": "Cell viability", "type": "cell-based, human", "conditions": "PD98059 alone"}, "Hec50co cells [2]": {"tested_on": "Hec50co cells", "assay": "Cell cycle analysis by flow cytometry", "type": "cell-based, human", "summary_of_the_method": "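Hec50co cells seeded at 5×10^3 cells/well in complete DMEM and held 24 hr at 37°C, 5% CO2. They were then exposed 24 hr to taxane (5 or 10 nM), MEK inhibitor (25 μM) or both. Cells were PBS-washed, trypsinized, fixed in ice-cold 70% ethanol 30 min at 4°C, then taken up in PBS with 1% NP40 and 100 μg/mL RNase at 37°C for 30 min. Flow cytometry gave % cells per phase; mean ± SD, n = 3.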"}, "[3]": {"assay": "Plasma pharmacokinetics after IV injection in mice", "type": "in vivo, BALB/CJ mice", "conditions": "for C0 / clearance / MRT inf / half-life / Vd: BALB/CJ, mouse, iv, 113 ug; for clearance: Cl; for MRT inf: MRT0-inf; for Vd: Vss", "summary_of_the_method": "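Same IV dosing of mice (113 μg, solution or nanoparticle-loaded), sampled 5, 30, 60, 120, 180 and 360 min. Blood was spun at 10,600 xg for 5 min, and plasma was extracted and assayed by C18 HPLC-UV (methanol:water 70:30, 0.1% TFA, 320 nm). Concentration–time data were analysed in PK Solver by non-compartmental, 1- and 2-compartment models. n = 3, mean ± SD.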"}, "[4]": {"assay": "Biodistribution of PD98059 in mouse organs after IV injection", "type": "in vivo, BALB/CJ mice", "conditions": "mice; for AUC0-6: IV", "summary_of_the_method": "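BALB/CJ mice (8 weeks, 20–23 g) got 113 μg test compound as solution, or as loaded PAMAM-coated PLGA-PEG nanoparticles (3 mg, equivalent dose), IV retro-orbitally. Organs were taken at 5–360 min, rinsed, bead-homogenised in PBS with 7-hydroxyflavone internal standard, and ethyl acetate-extracted. Levels were measured by C18 HPLC-UV at 320 nm against the area ratio to standard. n = 3, mean ± SD.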"}, "[5]": {"conditions": "rats, 2-compartment open model; cited from earlier work"}, "[6]": {"conditions": "in 24 h; cited from earlier work"}, "[7]": {"conditions": "Non compartment model, IV, mice"}, "[8]": {"conditions": "One-compartment model, IV, mice"}, "[9]": {"conditions": "Two-compartment model, IV, mice"}},
  "data": [
    {"smiles": "COc1cccc(-c2cc(=O)c3ccccc3o2)c1N", "note": "[PD98059, 2-(2-Amino-3-methoxyphenyl)-4H-1-benzopyran-4-one]", "values": [
      {"measurement": "cytotoxicity", "setting": "Hec50co cells [1]; 5 μM", "result": 3.8, "unit": "%"},
      {"measurement": "cytotoxicity", "setting": "Hec50co cells [1]; 10 μM", "result": 5.3, "unit": "%"},
      {"measurement": "cytotoxicity", "setting": "Hec50co cells [1]; 25 μM", "result": 17, "unit": "%"},
      {"measurement": "cells at the G0/G1 phase", "setting": "Hec50co cells [2]; 25 μM PD98059, 24 hr", "result": 63.04, "unit": "%"},
      {"measurement": "C0", "setting": "[3]; C0, Non compartment model, mice", "result": 2910, "unit": "ng/mL"},
      {"measurement": "C0", "setting": "[3]; C0, One-compartment model, mice", "result": 2630, "unit": "ng/mL"},
      {"measurement": "C0", "setting": "[3]; C0, Two-compartment model, mice", "result": 3150, "unit": "ng/mL"},
      {"measurement": "clearance", "setting": "[3]; Non compartment model, mice", "result": 0.31, "unit": "mL/min"},
      {"measurement": "clearance", "setting": "[3]; One-compartment model, mice", "result": 1.25, "unit": "mL/min"},
      {"measurement": "clearance", "setting": "[3]; Two-compartment model, mice", "result": 0.29, "unit": "mL/min"},
      {"measurement": "MRT inf", "setting": "[3]; Non compartment model, mice", "result": 7.29, "unit": "h"},
      {"measurement": "MRT inf", "setting": "[3]; One-compartment model, mice", "result": 0.503, "unit": "h"},
      {"measurement": "MRT inf", "setting": "[3]; Two-compartment model, mice", "result": 9.26, "unit": "h"},
      {"measurement": "half-life", "setting": "[3]; T1/2(α), Two-compartment model, mice", "result": 9.06, "unit": "min"},
      {"measurement": "half-life", "setting": "[3]; T1/2(β), Two-compartment model, mice", "result": 428, "unit": "min"},
      {"measurement": "half-life", "setting": "[3]; T1/2, Non compartment model, mice", "result": 315, "unit": "min"},
      {"measurement": "half-life", "setting": "[3]; T1/2, One-compartment model, mice", "result": 20.9, "unit": "min"},
      {"measurement": "Vd", "setting": "[3]; [7]", "result": 0.136, "unit": "L"},
      {"measurement": "Vd", "setting": "[3]; [8]", "result": 0.0379, "unit": "L"},
      {"measurement": "Vd", "setting": "[3]; [9]", "result": 0.163, "unit": "L"},
      {"measurement": "K", "setting": "[3]; Non compartment model, IV 113 μg PD98059, mice", "result": 0.0022, "unit": "min⁻¹"},
      {"measurement": "AUC0-inf", "setting": "[3]; [7]", "result": 320.68, "unit": "μg x min/mL"},
      {"measurement": "AUC0-t", "setting": "[3]; [7]", "result": 175.72, "unit": "μg x min/mL"},
      {"measurement": "AUMC0-inf", "setting": "[3]; [7]", "result": "140,206.69 μg x min^2/mL"},
      {"measurement": "V", "setting": "[3]; [7]", "result": 141.65, "unit": "mL"},
      {"measurement": "AUC0-inf", "setting": "[3]; [8]", "result": 79.61, "unit": "μg x min/mL"},
      {"measurement": "AUC0-t", "setting": "[3]; [8]", "result": 79.61, "unit": "μg x min/mL"},
      {"measurement": "AUMC0-inf", "setting": "[3]; [8]", "result": "2,402.29 μg x min^2/mL"},
      {"measurement": "K", "setting": "[3]; [8]", "result": 0.033, "unit": "min⁻¹"},
      {"measurement": "V", "setting": "[3]; [8]", "result": 37.90, "unit": "mL"},
      {"measurement": "A", "setting": "[3]; [9]", "result": 2.65, "unit": "µg/mL"},
      {"measurement": "AUC0-inf", "setting": "[3]; [9]", "result": 340.78, "unit": "μg x min/mL"},
      {"measurement": "AUC0-t", "setting": "[3]; [9]", "result": 170.01, "unit": "μg x min/mL"},
      {"measurement": "AUMC0-inf", "setting": "[3]; [9]", "result": "189,279.12 μg x min^2/mL"},
      {"measurement": "B", "setting": "[3]; [9]", "result": 0.49, "unit": "µg/mL"},
      {"measurement": "K10", "setting": "[3]; [9]", "result": 0.0092, "unit": "min⁻¹"},
      {"measurement": "K12", "setting": "[3]; [9]", "result": 0.055, "unit": "min⁻¹"},
      {"measurement": "K21", "setting": "[3]; [9]", "result": 0.013, "unit": "min⁻¹"},
      {"measurement": "V", "setting": "[3]; [9]", "result": 31.72, "unit": "mL"},
      {"measurement": "α", "setting": "[3]; [9]", "result": 0.076, "unit": "min⁻¹"},
      {"measurement": "β", "setting": "[3]; [9]", "result": 0.0016, "unit": "min⁻¹"},
      {"measurement": "maximum PD98059 level in the brain", "setting": "[4]; 5 minutes following IV injection", "result": "about 3 μg/g"},
      {"measurement": "AUC0-6", "setting": "[4]; Brain", "result": 334.25, "unit": "μg x min/mL"},
      {"measurement": "AUC0-6", "setting": "[4]; Heart", "result": 160.37, "unit": "μg x min/mL"},
      {"measurement": "AUC0-6", "setting": "[4]; Kidney", "result": 301.47, "unit": "μg x min/mL"},
      {"measurement": "AUC0-6", "setting": "[4]; Liver", "result": 125.38, "unit": "μg x min/mL"},
      {"measurement": "AUC0-6", "setting": "[4]; Lung", "result": 459.51, "unit": "μg x min/mL"},
      {"measurement": "AUC0-6", "setting": "[4]; Muscle", "result": 129.86, "unit": "μg x min/mL"},
      {"measurement": "AUC0-6", "setting": "[4]; Pancreas", "result": 177.37, "unit": "μg x min/mL"},
      {"measurement": "AUC0-6", "setting": "[4]; Spleen", "result": 129.72, "unit": "μg x min/mL"},
      {"measurement": "distribution half-life", "setting": "[5]", "result": "less than 10 minutes"},
      {"measurement": "free PD98059 dissolved", "setting": "[6]", "result": "more than 80%"}
    ]},
    {"smiles": "CC(=O)O[C@H]1C(=O)[C@@]2(C)[C@H]([C@H](OC(=O)c3ccccc3)[C@]3(O)C[C@H](OC(=O)[C@H](O)[C@@H](NC(=O)c4ccccc4)c4ccccc4)C(C)=C1C3(C)C)[C@]1(OC(C)=O)CO[C@@H]1C[C@@H]2O", "note": "[PTX, paclitaxel]", "values": [
      {"measurement": "cells at the G2/M phase", "setting": "Hec50co cells [2]; 5 nM PTX + 25 μM PD98059, 24 hr", "result": 42.15, "unit": "%"},
      {"measurement": "cells at the G2/M phase", "setting": "Hec50co cells [2]; 5 nM PTX, 24 hr", "result": 37.2, "unit": "%"},
      {"measurement": "cells at the G2/M phase", "setting": "Hec50co cells [2]; 10 nM PTX + 25 μM PD98059, 24 hr", "result": 74.99, "unit": "%"},
      {"measurement": "cells at the G2/M phase", "setting": "Hec50co cells [2]; 10 nM PTX, 24 hr", "result": 45.74, "unit": "%"}
    ]}
  ]
}
